# Experimental data as given in publication PMC3018740 (Fitoterapia, 2010).
# “Also recorded” adds a separate entry of the source.
# What was measured:
# Human recombinant COX-2 [1] = target: T1, Human recombinant COX-2 (Homo sapiens, UniProt P35354); assay: Pulsed ultrafiltration LC-MS-MS screening for COX-2 ligands; type: binding; settings: for Relative binding to COX-2: bound/free ratio = (pulsed ultrafiltration peak area)/(peak area washing buffer); for Specific binding to COX-2 (in words): pulsed ultrafiltration LC-MS-MS
# T1 sequence (P35354 18-604): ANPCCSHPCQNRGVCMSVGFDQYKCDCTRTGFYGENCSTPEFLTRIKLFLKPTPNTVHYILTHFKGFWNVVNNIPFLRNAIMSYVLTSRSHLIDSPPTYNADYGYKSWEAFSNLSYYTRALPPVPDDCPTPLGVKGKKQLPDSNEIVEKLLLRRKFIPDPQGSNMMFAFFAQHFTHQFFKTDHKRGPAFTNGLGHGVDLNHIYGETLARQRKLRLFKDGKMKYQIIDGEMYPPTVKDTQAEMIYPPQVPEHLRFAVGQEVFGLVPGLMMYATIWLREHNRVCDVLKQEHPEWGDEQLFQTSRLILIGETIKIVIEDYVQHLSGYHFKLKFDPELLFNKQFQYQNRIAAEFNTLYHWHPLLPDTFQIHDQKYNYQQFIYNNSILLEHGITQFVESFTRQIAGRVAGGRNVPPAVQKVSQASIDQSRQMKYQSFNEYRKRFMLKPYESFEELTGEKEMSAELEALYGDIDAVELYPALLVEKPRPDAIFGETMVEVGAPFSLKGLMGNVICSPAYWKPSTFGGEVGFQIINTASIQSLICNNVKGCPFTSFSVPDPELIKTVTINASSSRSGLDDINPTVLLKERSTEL
# COX-2 = settings: read-out: Previously reported IC50 for inhibition of COX-2; cell-based assay; cited from earlier work
# ovine COX-1 = target: T2, ovine COX-1 (Ovis aries, UniProt P05979); assay: COX-1 inhibition assay; type: biochemical; settings: for IC50: read-out: IC50 COX-1, purified compounds
# T2 sequence (P05979 25-600): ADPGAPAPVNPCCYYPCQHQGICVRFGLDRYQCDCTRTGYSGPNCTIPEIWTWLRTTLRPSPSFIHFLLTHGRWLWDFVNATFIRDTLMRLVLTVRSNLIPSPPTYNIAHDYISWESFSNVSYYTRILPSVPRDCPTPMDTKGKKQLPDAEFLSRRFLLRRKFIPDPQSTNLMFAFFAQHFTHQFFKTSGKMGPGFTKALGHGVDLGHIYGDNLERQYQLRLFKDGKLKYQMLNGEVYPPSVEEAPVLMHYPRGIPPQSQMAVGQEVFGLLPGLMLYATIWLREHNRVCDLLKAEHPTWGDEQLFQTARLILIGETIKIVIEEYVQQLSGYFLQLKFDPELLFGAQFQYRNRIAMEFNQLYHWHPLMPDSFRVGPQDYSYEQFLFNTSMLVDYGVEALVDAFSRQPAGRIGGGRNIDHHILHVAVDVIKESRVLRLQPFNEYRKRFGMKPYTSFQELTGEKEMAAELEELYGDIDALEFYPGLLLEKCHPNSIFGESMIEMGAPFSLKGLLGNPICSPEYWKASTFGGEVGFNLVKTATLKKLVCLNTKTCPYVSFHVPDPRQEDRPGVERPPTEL
# Summary of the method: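 PGE2 produced by COX-1 with test compound present was quantified by LC-MS-MS. Percent inhibition was calculated against PGE2 from the negative-control incubation. Each compound was tested at 12 concentrations, three times each. IC50 was obtained by fitting the inhibition curve.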
# Human recombinant COX-2 [2] = target: T1, Human recombinant COX-2; assay: COX-2 inhibition assay; type: biochemical; settings: read-out: IC50 COX-2; purified compounds
Relative binding to COX-2 (Human recombinant COX-2 [1]),IC50 (ovine COX-1) [µM],IC50 (Human recombinant COX-2 [2]) [µM],Compound,Specific binding to COX-2 (in words) (Human recombinant COX-2 [1]),IC50 (COX-2) [µM],Inhibition of COX-1 (in words) (ovine COX-1)
0,,,CCCCC/C=C/C(=O)CCc1ccc(O)c(OC)c1 [6-shogaol],COX-2 ligands but not 6-shogaol or 12-shogaol,2.1,
0,,,CCCCCCCC(O)CC(O)CCc1ccc(O)c(OC)c1 (stereo not shown) [8-gingerdiol],,,
0.27 ± 0.02,> 50,17.5 ± 2.2,CCCCCCC/C=C/C(=O)CCc1ccc(O)c(OC)c1 [8-shogaol],bound to the enzyme active site; also recorded: COX-2 ligands,7.2,No inhibition of COX-1 was detected; also recorded: did not inhibit COX-1
0.24 ± 0.05,,,CCCCCCCCCC(=O)CC(=O)CCc1ccc(O)c(OC)c1 [10-gingerdione],bound to the enzyme active site,,
0.17 ± 0.03,> 50,32 ± 1.5,CCCCCCCCC[C@H](O)CC(=O)CCc1ccc(O)c(OC)c1 [10-gingerol],bound to the enzyme active site; also recorded: bound to COX-2,,No inhibition of COX-1 was detected; also recorded: did not inhibit COX-1
0.23 ± 0.01,,,CCCCCCCCCCC[C@H](O)CC(=O)CCc1ccc(O)c(OC)c1 [12-gingerol],bound to the enzyme active site; also recorded: bound to COX-2,,

# The remaining lines, values behind:
Compound,Relative binding to COX-2 (Human recombinant COX-2 [1]),IC50 (ovine COX-1) [µM],IC50 (Human recombinant COX-2 [2]) [µM],Specific binding to COX-2 (in words) (Human recombinant COX-2 [1]),IC50 (COX-2) [µM],Inhibition of COX-1 (in words) (ovine COX-1)
6-dehydro-6-gingerol,0,,,,,
CCCCC/C=C/[C@H](O)CC(=O)CCc1ccc(O)c(OC)c1 [6-dehydro-8-gingerol],0,,,,,
CCCCCCC/C=C/[C@H](O)CC(=O)CCc1ccc(O)c(OC)c1 [6-dehydro-10-gingerol],0.15 ± 0.01,,,bound to the enzyme active site,,
CCCCC[C@H](O)C[C@H](O)CCc1ccc(O)c(OC)c1 [6-gingerdiol],0,,,,,
CCCCCC(=O)CC(=O)CCc1ccc(O)c(OC)c1 [6-gingerdione],0.23 ± 0.02,,,bound to the enzyme active site,,
CCCCC[C@H](O)CC(=O)CCc1ccc(O)c(OC)c1 [6-gingerol],0,,,not 6-gingerol or 8-gingerol bound to COX-2,> 50,
CCCCCCCC(=O)CCc1ccc(O)c(OC)c1 [6-paradol],,,,bound to the enzyme active site; also recorded: bound to COX-2,,
CCCCCCCC(=O)CC(=O)CCc1ccc(O)c(OC)c1 [8-gingerdione],0.20 ± 0.03,,,bound to the enzyme active site,,
CCCCCCC[C@H](O)CC(=O)CCc1ccc(O)c(OC)c1 [8-gingerol],0,,,not 6-gingerol or 8-gingerol bound to COX-2,10,
CCCCCCCCCC(=O)CCc1ccc(O)c(OC)c1 [8-paradol],0.70 ± 0.02,,,bound to the enzyme active site; also recorded: bound to COX-2,,
CCCCCCCCCCCC(=O)CCc1ccc(O)c(OC)c1 [10-paradol],0,,,not 10-paradol bound to COX-2,,
CCCCCCCCC/C=C/C(=O)CCc1ccc(O)c(OC)c1 [10-shogaol],0.35 ± 0.03,> 50,7.5 ± 0.6,bound to the enzyme active site; also recorded: COX-2 ligands,,No inhibition of COX-1 was detected; also recorded: did not inhibit COX-1
CCCCCCCCCCC/C=C/C(=O)CCc1ccc(O)c(OC)c1 [12-shogaol],0,,,COX-2 ligands but not 6-shogaol or 12-shogaol,,
